Active and inactive are the calls of the source. The rule behind the calls is not given here.
Assays:
[1] = target: T1, Monoglyceride lipase (Mus musculus) (UniProt O35678); test: Inhibition of MAGL in mouse whole brain membranes at 10 uM incubated for 1 hr by TAMRA-FP probe based competitive activity-based protein profiling assay; type: cell membranes; settings: Membrane
T1 sequence (whole entry): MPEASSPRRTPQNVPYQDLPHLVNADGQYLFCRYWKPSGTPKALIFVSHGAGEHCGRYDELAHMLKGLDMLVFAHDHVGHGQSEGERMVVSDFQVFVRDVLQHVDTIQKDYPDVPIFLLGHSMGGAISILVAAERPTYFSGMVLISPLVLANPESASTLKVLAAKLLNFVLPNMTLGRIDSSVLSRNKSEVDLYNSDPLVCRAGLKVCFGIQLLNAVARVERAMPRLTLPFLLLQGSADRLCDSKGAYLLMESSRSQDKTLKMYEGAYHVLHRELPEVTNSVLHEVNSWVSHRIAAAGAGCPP
Procedure, shortened: (§1)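 Competitive ABPP on mouse brain membranes (100 µg) treated 1 h with DMSO or inhibitor. TAMRA-FP labelling then ran 1 h at RT (final probe 2 µM). Reaction was quenched with gel loading buffer and proteins resolved by 10% SDS–PAGE for fluorescent band read-out. WWL70 located the ABHD6 band. Gels are representative of two experiments.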

[2] = target: T2, Monoacylglycerol lipase ABHD6 (Mus musculus) (UniProt Q8R2Y0); test: Inhibition of ABHD6 in mouse whole brain membranes at 1 uM incubated for 1 hr by TAMRA-FP probe based competitive activity-based protein profiling assay; type: cell membranes; settings: Membrane; procedure, shortened: as §1
T2 sequence (whole entry): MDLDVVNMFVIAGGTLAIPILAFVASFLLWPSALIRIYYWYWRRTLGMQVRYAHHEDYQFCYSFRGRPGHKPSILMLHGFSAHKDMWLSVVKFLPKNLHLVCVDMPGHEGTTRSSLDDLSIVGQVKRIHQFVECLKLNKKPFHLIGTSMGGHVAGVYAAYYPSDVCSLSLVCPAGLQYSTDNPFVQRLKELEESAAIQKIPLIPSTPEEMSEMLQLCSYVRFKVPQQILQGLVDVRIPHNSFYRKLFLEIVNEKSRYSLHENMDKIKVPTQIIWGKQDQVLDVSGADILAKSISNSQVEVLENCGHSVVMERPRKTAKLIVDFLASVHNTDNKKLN

[3] = target: Cannabinoid receptor 1 (Rattus norvegicus) (UniProt P20272); test: Antagonist activity at CB1R in rat cerebellar membranes assessed as inhibition of HU210-induced response at 10 uM by [35S]GTPgammaS binding assay; type: functional, cell membranes; settings: Cerebellum, Membrane
Procedure, shortened: (§2)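 Rat cerebellar membranes, [35S]GTPγS binding. Agonist activity is read as % of basal binding. Antagonist activity is read as % of the HU210-evoked response. Compound tested at 10 µM. Values are mean (range), n = 2.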

[4] = target: T3, Lysophosphatidylserine lipase ABHD12 (Mus musculus) (UniProt Q99LR1); test: Inhibition of ABHD12 in mouse whole brain membranes at 32.5 uM incubated for 1 hr by TAMRA-FP probe based competitive activity-based protein profiling assay; type: cell membranes; settings: Membrane; procedure, shortened: as §1
T3 sequence (whole entry): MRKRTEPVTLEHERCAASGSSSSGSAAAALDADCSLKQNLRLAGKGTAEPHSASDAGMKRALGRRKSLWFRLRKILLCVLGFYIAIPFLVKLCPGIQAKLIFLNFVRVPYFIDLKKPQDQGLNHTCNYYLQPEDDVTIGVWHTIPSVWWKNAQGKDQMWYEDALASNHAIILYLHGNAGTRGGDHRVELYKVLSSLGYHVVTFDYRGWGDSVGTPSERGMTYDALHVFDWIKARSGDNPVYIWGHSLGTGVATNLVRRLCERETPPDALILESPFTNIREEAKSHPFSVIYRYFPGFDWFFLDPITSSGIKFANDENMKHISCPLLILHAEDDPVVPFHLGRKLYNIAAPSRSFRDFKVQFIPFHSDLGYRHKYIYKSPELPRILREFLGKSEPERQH

[5] = target: Cannabinoid receptor 2 (Homo sapiens) (UniProt P34972); test: Agonist activity at human CB2R expressed in CHO cell membranes at 10 uM by [35S]GTPgammaS binding assay; type: functional
[6] = target: T4, Monoglyceride lipase (Homo sapiens) (UniProt Q99685); test: Inhibition of human MAGL expressed in HEK293 cells at 10 uM pre-incubated for 10 mins before 2-AG substrate addition by HPLC method; type: cell-based
T4 sequence (whole entry): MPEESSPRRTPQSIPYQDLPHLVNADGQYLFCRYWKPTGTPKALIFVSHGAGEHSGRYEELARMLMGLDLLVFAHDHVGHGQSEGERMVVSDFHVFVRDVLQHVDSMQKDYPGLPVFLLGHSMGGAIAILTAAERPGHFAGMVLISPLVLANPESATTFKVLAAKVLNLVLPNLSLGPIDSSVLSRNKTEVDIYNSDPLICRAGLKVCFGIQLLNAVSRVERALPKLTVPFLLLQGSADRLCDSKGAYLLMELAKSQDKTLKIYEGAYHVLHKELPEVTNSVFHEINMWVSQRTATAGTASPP
Procedure, shortened: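 Lysates of hMAGL-overexpressing HEK293 cells in 50 mM Tris–HCl pH 7.4 with 1 mM EDTA. After a 10 min preincubation with inhibitor or DMSO, 2-AG was added (final 50 µM) and incubated 10 min at 37 °C. The reaction was stopped and samples centrifuged. Arachidonic acid formation and 2-AG depletion were measured by HPLC. Replicates as for the FAAH assay.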

[7] = target: T5, Monoacylglycerol lipase ABHD6 (Homo sapiens, UniProt Q9BV23); test: Inhibition of human ABHD6 expressed in HEK293 cells at 1 uM pre-incubated for 10 mins before 2-AG substrate addition followed by rapid 40 fold compound dilution measured after 90 mins by HPLC method; type: cell-based
T5 sequence (Q9BV23 whole entry): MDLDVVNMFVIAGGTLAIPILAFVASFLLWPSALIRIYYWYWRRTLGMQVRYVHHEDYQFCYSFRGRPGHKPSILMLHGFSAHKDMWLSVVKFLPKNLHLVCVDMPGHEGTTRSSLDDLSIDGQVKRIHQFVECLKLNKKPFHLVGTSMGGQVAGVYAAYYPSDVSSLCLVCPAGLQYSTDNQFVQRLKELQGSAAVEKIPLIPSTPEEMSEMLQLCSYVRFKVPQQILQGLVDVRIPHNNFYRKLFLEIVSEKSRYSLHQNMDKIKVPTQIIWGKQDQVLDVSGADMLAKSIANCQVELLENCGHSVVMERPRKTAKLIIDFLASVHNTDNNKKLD

[8] = target: T6, Monoacylglycerol lipase ABHD6 (Homo sapiens) (UniProt Q9BV23); settings: HEK293, 1 uM
T6 sequence (whole entry): T5 sequence (Q9BV23 whole entry)

[9] = target: Cannabinoid receptor 1 (Rattus norvegicus) (UniProt P20272); test: Agonist activity at CB1R in rat cerebellar membranes at 10 uM by [35S]GTPgammaS binding assay; type: functional, cell membranes; settings: Cerebellum, Membrane; procedure, shortened: as §2

Chain of Cannabinoid receptor 1 (Rattus norvegicus) (P20272 whole entry): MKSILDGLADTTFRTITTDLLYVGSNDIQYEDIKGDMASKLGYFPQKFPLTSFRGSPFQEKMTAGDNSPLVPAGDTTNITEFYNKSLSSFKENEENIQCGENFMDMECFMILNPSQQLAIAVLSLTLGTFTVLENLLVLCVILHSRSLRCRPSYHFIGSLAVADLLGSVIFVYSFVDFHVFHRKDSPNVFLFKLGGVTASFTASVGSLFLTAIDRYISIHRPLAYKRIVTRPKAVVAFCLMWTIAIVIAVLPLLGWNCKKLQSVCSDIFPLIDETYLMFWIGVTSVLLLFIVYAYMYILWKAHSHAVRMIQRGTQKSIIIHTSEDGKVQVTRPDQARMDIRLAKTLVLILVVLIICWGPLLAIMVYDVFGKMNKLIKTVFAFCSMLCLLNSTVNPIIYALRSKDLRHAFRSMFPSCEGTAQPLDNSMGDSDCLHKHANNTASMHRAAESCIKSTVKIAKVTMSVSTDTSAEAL
Chain of Cannabinoid receptor 2 (Homo sapiens) (P34972 whole entry): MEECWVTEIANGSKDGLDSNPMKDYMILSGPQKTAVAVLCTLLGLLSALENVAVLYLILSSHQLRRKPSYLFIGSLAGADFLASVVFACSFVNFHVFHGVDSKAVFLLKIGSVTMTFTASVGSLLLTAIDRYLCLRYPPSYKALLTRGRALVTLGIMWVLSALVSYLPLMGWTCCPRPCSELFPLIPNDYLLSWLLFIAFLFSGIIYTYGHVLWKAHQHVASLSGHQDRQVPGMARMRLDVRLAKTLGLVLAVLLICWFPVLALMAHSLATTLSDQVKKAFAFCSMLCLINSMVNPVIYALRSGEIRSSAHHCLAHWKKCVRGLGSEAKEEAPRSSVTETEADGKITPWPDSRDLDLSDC

Row | inhibition [1] | inhibition [2] | % of HU210 response [3] | inhibition [4] | Activity [5] | inhibition [6] | IC50 [7] | inhibition [8] | Activity [9] | Compound
1 | Active | Active |  |  |  |  |  |  |  | Nc1cccc(Cn2nc(Oc3ccccc3)oc2=O)c1
2 | inactive |  | 104% | Active | 107% | 21% | 3.31 µM | Active | 96% | COc1nn(Cc2cccc(N)c2)c(=O)o1
